Measurements taken from publication PMC2920133 (Biochemistry, 2010).
Residue numbers refer to the chain shown, from its start. Like-named read-outs stand apart in the source and are kept apart here.

Key:
[1] = biological target: ArsD109 V17W single-tryptophan derivative (Escherichia coli, UniProt P46003, V17W/W35Y/W97Y); type: binding; conditions: for fluorescence quenching: high concentrations: 5 mM As(III) or 0.1 mM Sb(III) (Figure 2B)
[2] = biological target: ArsD109 T15W single-tryptophan derivative (Escherichia coli, UniProt P46003, T15W/W35Y/W97Y); test: Intrinsic tryptophan fluorescence quenching, metalloid binding to T15W; conditions: for fluorescence quenching: high concentrations: 5 mM As(III) or 0.1 mM Sb(III) (Figure 2B)
[3] = biological target: T1, ArsD109 C18G/T15W (Escherichia coli, UniProt P46003, C18G/T15W/W35Y/W97Y); test: Intrinsic tryptophan fluorescence quenching, As; type: binding
T1 sequence (P46003 1-109 T15W/C18G/W35Y/W97Y): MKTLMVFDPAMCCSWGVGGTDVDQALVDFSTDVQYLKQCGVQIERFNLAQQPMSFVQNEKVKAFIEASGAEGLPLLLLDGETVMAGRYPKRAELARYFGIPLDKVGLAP
How it was run: (§1)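 N-terminal His6 ArsD109 (W35/97Y, T15W, plus single Cys→Gly) expressed in BL21(DE3) with 0.3 mM IPTG for 3 h. Used at 1 μM in 50 mM MOPS-KOH pH 7.5 with 0.25 mM EDTA, room temperature. Sodium arsenite titrated. Quenching rate k_obs (ex 295 nm, em 345 nm) fitted per arsenite concentration; k_obs = k_off + k_on[As(III)], and Kd = k_off/k_on.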

[4] = biological target: T2, ArsD109 C12G/T15W (Escherichia coli, UniProt P46003, C12G/T15W/W35Y/W97Y); test: Intrinsic tryptophan fluorescence quenching, As; type: binding
T2 sequence (P46003 1-109 C12G/T15W/W35Y/W97Y): T1 sequence (P46003 1-109 T15W/C18G/W35Y/W97Y) with C12G, G18C
How it was run: as §1

[5] = biological target: T3, ArsD109 C13G/T15W (Escherichia coli, UniProt P46003, C13G/T15W/W35Y/W97Y); test: Intrinsic tryptophan fluorescence quenching, As; type: binding
T3 sequence (P46003 1-109 C13G/T15W/W35Y/W97Y): T1 sequence (P46003 1-109 T15W/C18G/W35Y/W97Y) with C13G, G18C
How it was run: as §1

[6] = system: single-tryptophan derivatives of ArsD109; type: binding, Escherichia coli; conditions: 1 μM protein mixed with equimolar As(III), absence of added thiols
How it was run: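 Single-tryptophan ArsD109 (N-terminal His6, W35/97Y background carrying T15W or V17W), expressed in E. coli BL21(DE3). Protein at 1 μM in 50 mM MOPS-KOH pH 7.5 with 0.25 mM EDTA, room temperature, no thiol added. Sodium arsenite added from concentrated stock. Trp fluorescence (ex 295 nm, em 345 nm) followed over time and corrected for dilution.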

[7] = biological target: ArsA ATPase (Escherichia coli, UniProt P08690); test: Coupled ATPase assay, metalloid-stimulated ArsA activity; type: biochemical; conditions: DMSA titration
[8] = thiolate of GS^−1; cited from earlier work
[9] = biological target: ArsD109-ArsA (Escherichia coli, UniProt P08690+P46003, DEL110-120); test: Metalloid transfer assay on amylose column; type: biochemical; conditions: 5 mM nucleotide
[10] = quenching of T15W fluorescence, retains Cys12 and Cys13
[11] = quenching of T15W fluorescence, retains Cys13 and Cys18
[12] = quenching of T15W fluorescence, retains Cys12 and Cys18
[13] = additive 5 mM, 50 μM sodium arsenite, pH 7.5

## O=[As][O-].[Na+] [As(III), sodium arsenite]
[1]; 50 μM sodium arsenite, 1 μM V17W, absence of GSH
  rate of fluorescence quenching at pH 9 relative to pH 7: ~ 10 fold
[1]; 50 μM sodium arsenite, pH 7.5
  fluorescence change in the absence of GSH: decreased very slowly
[1]
  fluorescence quenching: approximately 50%
[1]; read-out: Kd (binding affinity), calculated from koff/kon
  Kd: 2 ± 1 µM
[2]; As(III) concentration dependence of fluorescence quenching, no added thiols
  koff: (3 ± 1) × 10^−4 s^−1
[2]; calculated from koff/kon
  Kd: 1.5 ± 0.5 µM
[2]
  fluorescence quenching: approximately 50%
[3]; calculated from koff/kon
  Kd: 28 ± 3 µM
[3]; [10]
  koff: (1.4 ± 0.1) × 10^−3 s^−1
  kon: (5 ± 0.1) × 10^−5 s^−1 μM^−1
[4]; calculated from koff/kon
  Kd: 48 ± 3 µM
[4]; [11]
  koff: (2.4 ± 0.1) × 10^−3 s^−1
  kon: (5 ± 0.1) × 10^−5 s^−1 μM^−1
[5]; calculated from koff/kon
  Kd: 68 ± 6 µM
[5]; [12]
  koff: (2.7 ±0.1) × 10^−3 s^−1
  kon: (4 ±0.2) × 10^−5 s^−1 μM^−1
[6]
  time to attain a steady-state level of fluorescence: more than 2 h

## O=C(O)[C@@H](S)[C@@H](S)C(=O)O [DMSA, dimercaptosuccinic acid]
[7]; 0.3 μM ArsA alone
  effect on basal activity of ArsA: did not affect
[7]; 0.3 μM ArsA, 0.5 mM sodium arsenite
  effect on As(III)-stimulated rate of ArsA activity: inhibited

## N[C@@H](CCC(=O)N[C@@H](CS)C(=O)NCC(=O)O)C(=O)O [GSH, reduced glutathione]
[1]; 5 mM GSH, 50 μM sodium arsenite, 1 μM V17W, pH 7.5
  acceleration of rate of As(III) fluorescence quenching: 10 fold
[1]; 5 mM GSH, 50 μM sodium arsenite, pH ≥8
  rate of As(III) fluorescence quenching with additive: too fast to measure accurately
[1]; additive 0.2 mM, 50 μM sodium arsenite, pH 7.5
  effect of additive on rate of fluorescence quenching by As(III): had little effect
[1]; [13]
  effect of additive on rate of fluorescence quenching by As(III): increased the rate substantially
[8]
  pKa: 8.7

## N[C@@H](CS)C(=O)O [L-cysteine]
[1]; [13]
  effect of additive on rate of fluorescence quenching by As(III): increased the rate of quenching

## Nc1ncnc2c1ncn2[C@@H]1O[C@H](COP(=O)([O-])OP(=O)([O-])O)[C@@H](O)[C@H]1O.[Mg+2] [MgADP]
[9]; room temperature
  transfer of As(III) from MBP-ArsD109 to ArsA: As(III) eluted with MBP-ArsD109 and not with ArsA

## Nc1ncnc2c1ncn2[C@@H]1O[C@H](CO[P@](=O)(O)O[P@](=O)(O)O[P@@](=O)(O)S)[C@@H](O)[C@H]1O [MgATP-γ-S]
[9]; room temperature
  transfer of As(III) from MBP-ArsD109 to ArsA: did not promote transfer

## Nc1ncnc2c1ncn2[C@@H]1O[C@H](COP(=O)(O)OP(=O)([O-])OP(=O)([O-])O)[C@@H](O)[C@H]1O.[Mg+2] [MgATP]
[9]; 4 °C
  transfer of As(III) from MBP-ArsD109 to ArsA: almost no As(III) eluted with ArsA
[9]; room temperature
  transfer of As(III) from MBP-ArsD109 to ArsA: nearly all of the As(III) eluted in the ArsA-containing fractions

## O.O.O.O=C([O-])[C@H]([O-])[C@@H]([O-])C(=O)[O-].O=C([O-])[C@H]([O-])[C@@H]([O-])C(=O)[O-].[K+].[K+].[Sb+3].[Sb+3] [Sb(III), potassium antimonyl tartrate]
[1]; 2.5 μM, pH 7.5
  fluorescence quenching in the absence of added monothiols: rapidly quenched fluorescence
[1]
  fluorescence quenching: approximately 50%
[2]
  fluorescence quenching: approximately 50%

## O=C(O)CCP(CCC(=O)O)CCC(=O)O [TCEP, tris(2-carboxyethyl)phosphine]
[1]; [13]
  effect of additive on rate of fluorescence quenching by As(III): did not increase the rate of quenching

## OCCS [β-mercaptoethanol]
[1]; [13]
  effect of additive on rate of fluorescence quenching by As(III): increased the rate of quenching
